Assay results taken from ChEMBL document CHEMBL1949593, “Stilbene-chalcone hybrids: design, synthesis, and evaluation as a new class of antimalarial scaffolds that trigger cell death through stage specific apoptosis” (J Med Chem, 2012).
Calls of active or inactive are those of the source. The calls are words filed in the database; no cut-off is given here.

Columns and labels:
Plasmodium falciparum [1] = test: Induction of apoptosis in ring stage chloroquine-sensitive Plasmodium falciparum 3D7 assessed as chromatin fragmentation at 10 uM at 18 hrs by Hoechst 33342 staining; assay type: functional, organism-based
Plasmodium falciparum [2] = test: Induction of apoptosis in ring stage chloroquine-sensitive Plasmodium falciparum 3D7 assessed as nuclear condensation at 10 uM at 24 hrs by Giemsa staining
Plasmodium falciparum [3] = test: Antimalarial activity against ring stage chloroquine-resistant Plasmodium falciparum INDO infected in human O positive erythrocytes after 48 hrs by SYBR green 1 fluorescence assay; assay type: functional, organism-based
How it was run: (§1)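 Ring-stage cultures were sorbitol-synchronized in O+ human erythrocytes in RPMI 1640 with 0.5% Albumax, hypoxanthine and gentamicin, then plated at 2% hematocrit and 1% parasitemia. Drugs were tested at 0–100 μM (final DMSO 0.4%) in triplicate for 48 h at 37 °C under 5% O2/5% CO2/90% N2. Read-out was SYBR Green I (ex 497/em 520 nm). IC50 was read visually as 50% growth inhibition, with chloroquine as control.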

Plasmodium falciparum [4] = test: Induction of apoptosis in ring stage chloroquine-sensitive Plasmodium falciparum 3D7 assessed as disruption of mitochondrial membrane potential at 10 uM by JC-1 staining; assay type: functional, organism-based
How it was run: (§2)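 3D7 ring cultures were treated 24, 42 or 48 h, and trophozoite cultures 18 or 24 h. Parasites were stained with JC-1 for 20 min at 37 °C and viewed as wet mounts by fluorescence microscopy. Red-orange aggregate signal (590 nm) indicates intact ΔΨm; green monomer signal (525 nm) indicates dissipation.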

Plasmodium falciparum [5] = test: Reduction in parasitemia of ring stage chloroquine-sensitive Plasmodium falciparum 3D7 at 10 uM after 48 hrs by Giemsa staining; assay type: functional, organism-based
Plasmodium falciparum [6] = test: Antimalarial activity against chloroquine-sensitive Plasmodium falciparum 3D7 assessed as inhibition of schizonts growth at 10 uM treated for 8 hrs followed by washout measured after 48 hrs by Giemsa staining; assay type: functional, organism-based
How it was run: (§3)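 Highly synchronized 3D7 schizonts were exposed to drug for 8 h under normal culture conditions, alongside untreated controls. After a media wash, cultures were incubated for 48 h with or without drug. Giemsa-stained thin smears were examined microscopically for parasitemia and stage, and compared with control.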

Plasmodium falciparum [7] = test: Growth inhibition of ring stage chloroquine-sensitive Plasmodium falciparum 3D7 at 10 uM treated for 24 hrs followed by washout measured after 72 hrs by Giemsa staining; assay type: functional, organism-based
How it was run: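 Synchronized 3D7 ring cultures were exposed for 18, 24 or 48 h, then washed free of drug. Cultures were kept under normal conditions to 96 h total. Giemsa-stained thin smears were read by counting 3000 cells; inhibition is relative to the matching drug-free control.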

Plasmodium falciparum [8] = test: Induction of internucleosomal fragmentation in ring stage chloroquine-sensitive Plasmodium falciparum 3D7 at 10 uM at 24 hrs by Hoechst 33342 staining; assay type: functional, organism-based
How it was run: (§4)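 3D7 trophozoite cultures were treated 18 or 24 h, and ring cultures 24, 42 or 48 h. Parasites were stained with Hoechst 33342 for 10 min at room temperature, washed with PBS, and smeared. Condensed or fragmented chromatin (blue, 460 nm) was viewed by fluorescence microscopy.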

Plasmodium falciparum [9] = test: Antimalarial activity against chloroquine-sensitive Plasmodium falciparum 3D7 assessed as merozoites egress at 10 uM treated for 8 hrs followed by washout measured after 48 hrs by Giemsa staining; assay type: functional, organism-based; how it was run: as §3
Plasmodium falciparum [10] = test: Induction of apoptosis in chloroquine-sensitive Plasmodium falciparum 3D7 trophozoites assessed as chromatin fragmentation at 10 uM at 18 hrs by Hoechst 33342 staining; assay type: functional, organism-based; how it was run: as §4
Plasmodium falciparum [11] = test: Growth inhibition of chloroquine-sensitive Plasmodium falciparum 3D7 trophozoites at 10 uM treated for 24 hrs followed by washout measured after 48 hrs by Giemsa staining; assay type: functional, organism-based
How it was run: (§5)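 Highly synchronized 3D7 cultures were exposed by stage: rings 48 h, trophozoites 24 h, schizonts 8 h. After a media wash, cultures grew 48 h in drug-free complete RPMI, in triplicate. Giemsa smears were read by counting 3000 cells per stage; pycnotic parasites were scored nonviable. Inhibition is percent of drug-free control.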

Plasmodium falciparum [12] = test: Growth inhibition of chloroquine-sensitive Plasmodium falciparum 3D7 schizonts at 10 uM treated for 8 hrs following washout incubated for 48 hrs in drug free medium by SYBR green 1-based fluorescence assay; assay type: functional, organism-based
How it was run: (§6)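 Stage-specific exposure of synchronized 3D7: rings 48 h, trophozoites 24 h, schizonts 8 h. Drug was removed by media wash and cultures grew 48 h drug-free, in a separate triplicate set. Growth was read by SYBR Green I fluorescence and expressed as percent inhibition relative to drug-free control.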

Plasmodium falciparum [13] = test: Antimalarial activity against ring stage chloroquine-resistant Plasmodium falciparum Dd2 infected in human O positive erythrocytes after 48 hrs by SYBR green 1 fluorescence assay; assay type: functional, organism-based; settings: Dd2, 48 h; how it was run: as §1
Plasmodium falciparum [14] = test: Growth inhibition of chloroquine-sensitive Plasmodium falciparum 3D7 trophozoites at 10 uM treated for 24 hrs following washout incubated for 48 hrs in drug free medium by SYBR green 1-based fluorescence assay; assay type: functional, organism-based; how it was run: as §6
[15] = Therapeutic index, ratio of IC50 for human HeLa cells to IC50 for ring stage chloroquine-sensitive Plasmodium falciparum 3D7; assay type: cell-based; settings: read-out: Ratio IC50
How it was run: (§7)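 HeLa or L929 fibroblasts were seeded at 10^4 cells per well in RPMI with 10% FBS, left overnight, then exposed 24 h at 37 °C, 5% CO2. MTT was added for 3 h; formazan was dissolved in DMSO and read at 570 nm. IC50 came from dose–response curves. Index = IC50(mammalian)/IC50(Pf 3D7, SYBR Green assay).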

[16] = Resistance index, ratio of IC50 for ring stage chloroquine-resistant Plasmodium falciparum INDO to IC50 for ring stage chloroquine-sensitive Plasmodium falciparum 3D7; assay type: functional
Plasmodium falciparum [17] = test: Induction of internucleosomal fragmentation in chloroquine-sensitive Plasmodium falciparum 3D7 trophozoites at 10 uM at 24 hrs by Hoechst 33342 staining; assay type: functional, organism-based; how it was run: as §4
Plasmodium falciparum [18] = test: Induction of apoptosis in ring stage chloroquine-sensitive Plasmodium falciparum 3D7 assessed as chromatin condensation at 10 uM at 18 hrs by Hoechst 33342 staining; assay type: functional, organism-based
[19] = Inhibition of Plasmodium falciparum falcipain-2 using benzyloxycarbonyl-Phe-Arg-7-amino-4-methyl coumarin hydrochloride as substrate preincubated for 10 mins prior substrate addition by fluorimetric assay
How it was run: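 Recombinant falcipain-2 (2 μg) was preincubated 10 min at room temperature with or without compound, in triplicate. Buffer was 100 mM sodium acetate pH 5.5 with 10 mM DTT and 1% final DMSO. Z-Phe-Arg-AMC was then added at 10 μM final. AMC release was read at ex 355/em 460 nm. IC50 was taken by visual matching of 50% inhibition.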

[20] = Therapeutic index, ratio of IC50 for […] cells to IC50 for ring stage chloroquine-sensitive Plasmodium falciparum 3D7; assay type: cell-based; settings: mouse, read-out: Ratio IC50; how it was run: as §7
Plasmodium falciparum [21] = test: Induction of apoptosis in chloroquine-sensitive Plasmodium falciparum 3D7 trophozoites assessed as chromatin condensation at 10 uM at 18 hrs by Hoechst 33342 staining; assay type: functional, organism-based; how it was run: as §4
Plasmodium falciparum [22] = test: Growth inhibition of chloroquine-sensitive Plasmodium falciparum 3D7 schizonts at 10 uM treated for 8 hrs following washout incubated for 48 hrs in drug free medium by Giemsa staining; assay type: functional, organism-based; how it was run: as §5
Plasmodium falciparum [23] = test: Induction of apoptosis in chloroquine-sensitive Plasmodium falciparum 3D7 trophozoites assessed as disruption of mitochondrial membrane potential at 10 uM by JC-1 staining; assay type: functional, organism-based; how it was run: as §2
Plasmodium falciparum [24] = test: Inhibition of RBC invasion of chloroquine-sensitive Plasmodium falciparum 3D7 schizonts at 10 uM treated for 8 hrs followed by washout measured after 48 hrs by Giemsa staining; assay type: functional, organism-based; how it was run: as §3
Plasmodium falciparum [25] = test: Reduction in parasitemia of chloroquine-sensitive Plasmodium falciparum 3D7 trophozoites at 10 uM after 48 hrs by Giemsa staining; assay type: functional, organism-based
Plasmodium falciparum [26] = test: Growth inhibition of ring stage chloroquine-sensitive Plasmodium falciparum 3D7 at 10 uM treated for 48 hrs following washout incubated for 48 hrs in drug free medium by Giemsa staining; assay type: functional, organism-based; how it was run: as §5
[27] = Resistance index, ratio of IC50 for ring stage chloroquine-resistant Plasmodium falciparum Dd2 to IC50 for ring stage chloroquine-sensitive Plasmodium falciparum 3D7; assay type: functional
Plasmodium falciparum [28] = test: Antimalarial activity against ring stage chloroquine-sensitive Plasmodium falciparum 3D7 infected in human O positive erythrocytes after 48 hrs by SYBR green 1 fluorescence assay; assay type: functional, organism-based; settings: 3D7, 48 h
How it was run: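 P. falciparum 3D7 in O+ human erythrocytes in complete RPMI with Albumax at 37 °C under 5% O2/5% CO2. Culture was sorbitol-synchronized to rings and plated at 2% hematocrit, 1% parasitemia. Drug range was 0–100 μM with 0.4% final DMSO, in triplicate. After 48 h, SYBR Green I fluorescence was read (ex 497/em 520 nm). IC50 was taken by visual matching of 50% growth inhibition.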

Plasmodium falciparum [29] = test: Induction of apoptosis in chloroquine-sensitive Plasmodium falciparum 3D7 trophozoites assessed as nuclear condensation at 10 uM at 18 hrs by Giemsa staining; assay type: functional, organism-based
Plasmodium falciparum [30] = test: Growth inhibition of ring stage chloroquine-sensitive Plasmodium falciparum 3D7 at 10 uM treated for 48 hrs following washout incubated for 48 hrs in drug free medium by SYBR green 1-based fluorescence assay; assay type: functional, organism-based; how it was run: as §6

In the case of `COc1cc(OC)c(OC)cc1/C=C/C(=O)c1ccc(/C=C/c2cc(OC)c(OC(C)=O)c(OC)c2)cc1`, the Activity (Plasmodium falciparum [1]) is reported as “Active”, the Activity (Plasmodium falciparum [2]) is reported as “Active” and the IC50 (Plasmodium falciparum [3]) is reported as 1980 nM. For the same compound, the Activity (Plasmodium falciparum [4]) was “Active”, the Activity (Plasmodium falciparum [5]) was “Active” and the “growth inhibition (GI)” value (Plasmodium falciparum [6]) was “inactive”. The “growth inhibition (GI)” value (Plasmodium falciparum [7]) was “Active”, the Activity (Plasmodium falciparum [8]) was “inactive” and the inhibition (Plasmodium falciparum [9]) was “inactive”. The Activity (Plasmodium falciparum [10]) was “Active”, the “growth inhibition (GI)” value (Plasmodium falciparum [11]) was “Active” and the “growth inhibition (GI)” value (Plasmodium falciparum [12]) was “inactive”. The IC50 (Plasmodium falciparum [13]) was 2200 nM, the “growth inhibition (GI)” value (Plasmodium falciparum [14]) was “Active” and the selectivity ratio [15] was greater than 45.5. The “Ratio IC50” value [16] was 0.9, the Activity (Plasmodium falciparum [17]) was “Active” and the Activity (Plasmodium falciparum [18]) was “Active”. For the same compound, the IC50 [19] was 25000 nM, the selectivity ratio [20] was greater than 45.5 and the Activity (Plasmodium falciparum [21]) was “Active”. The “growth inhibition (GI)” value (Plasmodium falciparum [22]) was “inactive”, the Activity (Plasmodium falciparum [23]) was “Active” and the inhibition (Plasmodium falciparum [24]) was “inactive”. For the same compound, the Activity (Plasmodium falciparum [25]) was “Active”, the “growth inhibition (GI)” value (Plasmodium falciparum [26]) was “Active” and the “Ratio IC50” value [27] was 1. The IC50 (Plasmodium falciparum [28]) was 2200 nM, the Activity (Plasmodium falciparum [29]) was “Active” and the “growth inhibition (GI)” value (Plasmodium falciparum [30]) was “Active”.
